Vif imaging = blocks HIV Vif function; HEK293T cells, Vif self-association by quenched fluorescence, imaging, 24 h; inhibition, % at 7.49 µM; hit rate 0.35% among 340,000; AID 602346; in the data active = inhibition above about 50%, passing the limit was not always enough; inconclusive = no clear call, values can overlap the other calls; inactive = below about 31%
SR-BI uptake up = SR-BI HDL lipid transfer activation; CHO ldlA[mSR-BI] cells, DiI-HDL uptake fluorescence, 3 h; 100 = double the neutral-control signal; hit rate 0.096% among 320,000; activation, % at 12.5 µM; AID 504775;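 active = mean replicate activation of at least 60% and every replicate at or above 60%; inconclusive = mean or all-replicate condition met, but not both; inactive = mean below 60% and not all replicates reaching 60%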;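 also: 0% = median plate neutral-control signal and 100% = twice that signal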
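system = CHO ldlA[mSR-BI] cells, LDL receptor-null, SR-BI overexpressing | medium = Ham's F12 with 0.5% BSA, HEPES 25 mM, pH 7.4 | probe or stimulus = DiI-HDL 10 µg/mL | compound dosing = single-point compound dose | incubation = compound exposure 3 h, 37 °C | technique = DiI fluorescence, bottom read | read-out = cell-associated DiI fluorescence as measure of HDL uptake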
H9c2 TAG inh = reduces triacylglycerol accumulation in H9c2 cells; hit rate 0.66% among 230,000; Nile Red lipid (TAG) fluorescence; cells loaded with 200 µM oleic acid; inhibition, % at 12.5 µM; AID 651582;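 active = pattern-corrected inhibition of lipid staining of at least 50% with the nuclear-stain viability signal not falling by more than 50%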;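 also: 0% = DMSO wells and 100% = triacsin C control wells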
SR-BI HDL uptake = inhibitors of mouse SR-BI mediated HDL lipid uptake; Q61009; ldlA[mSR-BI] CHO cells, DiI-HDL uptake fluorescence, 3 h; inhibition, % at 12.5 µM; hit rate 0.96% among 320,000; AID 488896;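 active = mean replicate inhibition of at least 70% and a set share of replicates each scoring 70 or more; inconclusive = meets just one of the two criteria; inactive = fails both criteria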;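 also: 0% = median of neutral control wells and 100% = median of positive control wells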
Target sequence (Q61009 whole entry, looked up): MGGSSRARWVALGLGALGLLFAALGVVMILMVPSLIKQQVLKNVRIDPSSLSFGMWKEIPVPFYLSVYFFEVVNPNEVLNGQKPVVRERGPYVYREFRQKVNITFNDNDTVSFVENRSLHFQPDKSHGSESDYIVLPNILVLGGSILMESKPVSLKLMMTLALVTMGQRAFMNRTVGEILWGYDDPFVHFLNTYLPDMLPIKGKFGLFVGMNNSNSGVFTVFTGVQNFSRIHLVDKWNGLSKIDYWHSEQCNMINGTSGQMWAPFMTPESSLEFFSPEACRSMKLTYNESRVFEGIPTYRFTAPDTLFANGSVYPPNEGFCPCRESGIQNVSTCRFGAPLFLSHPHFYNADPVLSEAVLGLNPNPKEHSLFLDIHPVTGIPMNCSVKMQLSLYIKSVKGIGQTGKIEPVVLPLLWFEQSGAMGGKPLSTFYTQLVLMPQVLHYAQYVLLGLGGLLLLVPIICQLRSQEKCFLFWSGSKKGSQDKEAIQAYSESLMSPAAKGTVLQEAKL
SMARCA2 activ = increases SMARCA2 function in MMTV reporter cells | MG213 cells, MMTV-luciferase reporter, dexamethasone, overnight | AID 652017 | hit rate 1% among 370,000 | activation, % at 9.1 µM; in the data active = activation above about 7.8%;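 also: 0% = vehicle wells and 100% = reference activator wells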
An asterisk follows results filed as active; ? = inconclusive; . = no result given. A selection: hits, their analogues and other compounds. The true share with any hit is near 2.5%.

SMILES | Vif imaging | SR-BI uptake up | H9c2 TAG inh | SR-BI HDL uptake | SMARCA2 activ
Nc1cc([N+](=O)[O-])cc2oc(-c3ccccc3)cc12 | -27.8 | -70.3 | . | 70.3* | 5.0
COC(=O)[C@]12C[C@H](CC(=O)N3CCN(C(=O)C4CC4)CC3)C(=O)N(CCC3=CCCCC3)C1=C[C@H](COCc1ccccc1)O[C@@H]2C | . | . | . | . | -1.7
C/C(=N\NC(N)=O)C1(C)CCCCC1 | -1.2 | 10.8 | . | -10.8 | -1.9
C=C(C(=O)c1ccccc1)C(C)C(=C)C(=O)c1ccccc1 | 66.8* | 26.8 | 54.7* | -26.8 | -4.3
CCOC(=O)[C@@]12CCCC3=C1N(CCC3)C(=O)[C@H]2CC(=O)N1CCSCC1 | . | . | . | . | 0.6
Cc1cccc(C)c1NC(=O)C(c1cccc2ccccc12)n1c(=O)c(-c2cc3ccccc3[nH]2)nc2ccccc21 (stereo unspecified) | . | . | . | . | -2.2
CCOC(=O)c1c(NC(=O)C2c3ccccc3Oc3ccccc32)sc(C(=O)N(CC)CC)c1C | 6.5 | -14.0 | 80.5* | 14.0 | .
Cc1cccc(NC(=O)c2ccc([N+](=O)[O-])s2)n1 | 3.2 | -2.1 | . | 2.1 | -0.2
CC(C)C[C@H]1COc2cc(N3CCCC3)ccc2S(=O)(=O)N1 | . | . | . | . | -2.3
CC(C)C[C@@H](CN1CCCC1CN1C(=S)NC[C@@H]1Cc1ccc(O)cc1)N1C[C@H](Cc2ccc(O)cc2)N(CC2CCCCC2)C1=S (stereo partly specified) | . | 76.1* | 130.2 | -76.1 | -7.5
Cc1cccc(Nc2c([N+](=O)[O-])cc(C(=O)N3CC(=O)Nc4ccccc43)cc2[N+](=O)[O-])c1 | 0.5 | -81.6 | 18.8 | 81.7* | -3.7
O=C(Nc1cccc(-c2csc(Nc3cccc(C(F)(F)F)c3)n2)c1)c1ccccc1 | -2.8 | -78.3 | 37.8 | 78.3* | 0.0
CC(C)C[C@H]1COc2cc(Br)ccc2S(=O)(=O)N1Cc1cn(Cc2ccc(Cl)cc2)nn1 | . | . | . | . | -0.7
O=C(N/N=C/c1ccccc1)c1ccc(NC(=O)c2ccc(F)cc2)cc1 | 0.5 | . | . | . | -0.3
O=C(Nc1cccc(-c2nc3cccnc3s2)c1)c1ccco1 | 96.5* | -3.2 | . | 3.2 | 1.4
CCC1CCCCN1C(=S)NN=C(C)c1ccccn1 (stereo unspecified) | . | . | . | . | -7.6
CC(=O)c1c(C)[nH]c(C(=O)OCc2cccc(Cl)c2)c1C | 1.4 | -71.0 | -27.8 | 71.0* | -4.2
OCCCNc1nc(-c2ccc(Cl)cc2)nc2ccccc12 | -7.2 | -50.4 | . | 50.3 | 3.6
CN1[C@@H](Cc2ccccc2)COc2cc(F)ccc2S1(=O)=O | . | . | . | . | -1.9
CC(=O)OCC(=O)C1CCC2C3CC=C4CC(O)CCC4(C)C3CCC12C (stereo unspecified) | -6.8 | -11.1 | 1.6 | 11.1 | -3.8
CN1CCN(C(=S)c2ccc(OCC(=O)Nc3cccc(C(F)(F)F)c3)cc2)CC1 | 54.3* | -55.5 | . | 55.5 | -1.4
O=[N+]([O-])c1cc(-n2cnnn2)ccc1N1CCC(Cc2ccccc2)CC1 | 78.2* | -25.9 | . | 25.9 | -4.2
CC[C@H](C)[C@@H](C(=O)NCCCCCCCCCCC(=O)N1CCN(C(=O)OC(C)(C)C)CC1)n1cc(CCCCCNC(=O)OC(C)(C)C)nn1 | -3.9 | -70.7 | 0.4 | 70.7* | -1.9
COc1ccc(C(=O)Nc2cccc(NC(=O)c3ccc(OC)c(OC)c3)n2)cc1OC | 1.5 | -81.4 | 15.6 | 81.4* | 3.4
Clc1cc2c(c(CSc3nc4ccccc4n4cccc34)c1)OCOC2 | 76.2* | -15.8 | . | 15.8 | -2.1
SMILES | Vif imaging | SR-BI uptake up | H9c2 TAG inh | SR-BI HDL uptake | SMARCA2 activ
O=C(Nc1cc(Cl)ccc1N1CCOCC1)c1ccc(N2CCCCC2)c([N+](=O)[O-])c1 | -0.5 | -59.3 | 13.1 | 59.3 | 1.4
CC(C)(C)c1cc(C(=O)N/N=C/c2ccccn2)n[nH]1 | ? | 320.4* | 2.4 | -320.4 | 7.0
Cc1ccnc(NC(=O)COc2c(C)cc(C)cc2[N+](=O)[O-])c1 | 0.8 | -97.8 | . | 97.8* | -0.1
NC(=O)c1c(N)[nH]c(C(=O)c2ccccc2)c1-c1ccc(Br)cc1 | . | . | . | . | -0.8
Cc1ccc(N=C(c2cccs2)N2CCOCC2)cc1 | 63.4* | -34.8 | -8.8 | 34.8 | 2.2
CC(=O)[C@@]1(O)Cc2c(O)c3c(c(O)c2[C@H](O[C@H]2C[C@H](N)[C@H](O)[C@H](C)O2)C1)C(=O)c1ccccc1C3=O | 66.5* | . | -168.7 | . | -11.9
O=C(Nc1nc(-c2ccccn2)cs1)c1cccc(-n2cnnn2)c1 | -6.7 | . | 72.7* | . | -4.6
Cc1cc(N2CCN(Cc3ccccc3)CC2)n2nc(C)c(-c3ccccc3)c2n1 | 15.2 | -21.0 | . | 21.0 | -2.1
CCOC(=O)c1c(SCCN2CCCC2)n(-c2ccccc2)c(=S)n(-c2ccccc2)c1=O | -2.9 | 0.1 | 81.9* | -0.1 | 7.3
CCCCOCCCNC(=O)C[C@@H]1C(=O)N(CCc2ccc(Cl)cc2)C2=CCCCC[C@]21C(=O)OC | . | . | . | . | -1.3
COC(=O)[C@]12C[C@H](CC(=O)NCc3cccs3)C(=O)N(Cc3ccccc3)C1=C[C@H](C(C)(C)C)O[C@@H]2C | . | . | . | . | -5.1
COc1ccc(CC(=O)Nc2cccc(S(=O)(=O)N3CCCC3)c2)cc1OC | -3.6 | -10.5 | -12.0 | 10.5 | -6.0
COc1ccc(-c2nc(C#N)c(NCc3ccc(F)cc3)o2)cc1OC | 4.7 | -73.7 | . | 73.7* | -0.3
O=C(C(=O)N1CCC(CNS(=O)(=O)c2ccc3ccccc3c2)CC1)c1cc2ccccc2o1 | . | . | . | . | -3.8
COc1ccc2nc(-c3ccccc3)[nH]c2c1 | 8.8 | -12.3 | 5.8 | 12.2 | 5.3
C=Cc1ccc(C(=O)Nc2nnc(-c3cccnc3)s2)cc1 | . | . | . | . | 4.2
O=C(COC(=O)COc1cccc(Br)c1)Nc1c(Cl)cccc1Cl | 18.6 | 373.6* | -1.6 | -373.6 | 4.7
Oc1ccc(N=Nc2ccc3c(c2)OCCO3)c2ncccc12 | -6.3 | . | 78.5* | . | -7.7
CCOC(=O)N1CCN(S(=O)(=O)c2ccc(C(=O)NNc3nc4cc(C)cc(C)c4s3)cc2)CC1 | -0.3 | -120.8 | 1.0 | 120.8* | .
COc1ccc(Oc2cc(F)nc(N)n2)cc1 | . | 0.5 | . | -0.5 | 1.6
Cn1cc(-c2cccc3[nH]cc(-c4ccccc4)c23)c2ccccc21 | . | . | . | . | -2.1
Cc1nnc(SCC(=O)NC2CCCCC2)[nH]c1=O | 24.8 | . | . | . | -3.2
Cc1cccc(/C=C/C(=O)c2ccc([N+](=O)[O-])o2)c1 | 62.4* | 11.5 | 35.0 | -11.5 | 0.1
C=CCN1C(=O)C(Cc2cccc(Cl)c2)SC1=Nc1ccc(C(=O)O)cc1 (stereo unspecified) | 4.0 | 62.5* | 17.3 | -62.5 | 3.2
Nc1[nH]c(C(=O)c2ccc(Br)cc2)c(-c2ccc(F)cc2)c1C(=O)NCCc1c[nH]c2ccccc12 | . | . | . | . | 2.7
SMILES | Vif imaging | SR-BI uptake up | H9c2 TAG inh | SR-BI HDL uptake | SMARCA2 activ
CC(C)C[C@H]1COc2c(Cl)cccc2S(=O)(=O)N1Cc1ccc(F)cc1F | . | . | . | . | 5.0
COc1ccc2c(-c3ccc(SC)cc3)c(-c3ccc(S(C)(=O)=O)cc3)sc2c1 | 1.4 | -81.0 | 31.3 | 81.0* | 0.0
CCOC(=O)c1sc(=NC(=O)c2ccc(Cl)s2)n(C)c1C | -0.7 | -10.4 | -8.4 | 10.4 | -0.7
COc1ccccc1/C=C/C(=O)Nc1cccc(C(C)=O)c1 | -5.3 | -75.9 | 17.4 | 75.9* | 2.1
COc1ccc(-c2cc(=O)c3c(O)cc(O)cc3o2)cc1 | 0.4 | -32.7 | -18.2 | 32.7 | 7.9*
FC(F)(F)c1ccccc1Cn1ccc2ccc(-c3ccc4ccn(Cc5ccccc5C(F)(F)F)c4c3)cc21 | . | . | . | . | -1.9
O=C(NCc1ccccc1)C(c1ccco1)N1CCN(CCN2CCOCC2)CC1 (stereo unspecified) | . | . | . | . | -2.8
